Screens (PubChem BioAssay)
This is a sample that favours compounds with a hit; in the whole collection about 3.5% have one here.
rRNA inh HTS: reduced GFP signal of wild-type E. coli, primary screen, bacterial rRNA inhibitor project, GFP/RFP fluorescence, OD600, single point; E. coli WT GFP vs humanized-ribosome RFP mutants, 24 h; hits give low values; DMSO median 0, no signal -100; 350,000 tested, 1.6% active; GFP signal change (wild-type ribosome), % (test concentration not listed); AID 720706, 2013;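 active = significant combined selectivity score with lowered wild-type GFP, culture density cut under 30%, mutant RFP and density less affected; inactive = any of these conditions unmet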
ERAP1 inh: human ERAP1 aminopeptidase inhibitors, primary screen, biochemical, single point, plate reader; AID 652197, 2013; inhibition, % at 10.7 µM; Endoplasmic reticulum aminopeptidase 1 (Homo sapiens), Q9NZ08; 340,000 tested, 0.15% active; recombinant ERAP1, Leu-AMC fluorescence, 60 min;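 active = mean replicate inhibition of at least 30%, or all replicates individually reaching that 30% level; inactive = mean below 30% and not every replicate reaching it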;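 also: 0% = neutral control wells and 100% = L-leucinethiol positive control wells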
Target sequence (Q9NZ08 whole entry, looked up): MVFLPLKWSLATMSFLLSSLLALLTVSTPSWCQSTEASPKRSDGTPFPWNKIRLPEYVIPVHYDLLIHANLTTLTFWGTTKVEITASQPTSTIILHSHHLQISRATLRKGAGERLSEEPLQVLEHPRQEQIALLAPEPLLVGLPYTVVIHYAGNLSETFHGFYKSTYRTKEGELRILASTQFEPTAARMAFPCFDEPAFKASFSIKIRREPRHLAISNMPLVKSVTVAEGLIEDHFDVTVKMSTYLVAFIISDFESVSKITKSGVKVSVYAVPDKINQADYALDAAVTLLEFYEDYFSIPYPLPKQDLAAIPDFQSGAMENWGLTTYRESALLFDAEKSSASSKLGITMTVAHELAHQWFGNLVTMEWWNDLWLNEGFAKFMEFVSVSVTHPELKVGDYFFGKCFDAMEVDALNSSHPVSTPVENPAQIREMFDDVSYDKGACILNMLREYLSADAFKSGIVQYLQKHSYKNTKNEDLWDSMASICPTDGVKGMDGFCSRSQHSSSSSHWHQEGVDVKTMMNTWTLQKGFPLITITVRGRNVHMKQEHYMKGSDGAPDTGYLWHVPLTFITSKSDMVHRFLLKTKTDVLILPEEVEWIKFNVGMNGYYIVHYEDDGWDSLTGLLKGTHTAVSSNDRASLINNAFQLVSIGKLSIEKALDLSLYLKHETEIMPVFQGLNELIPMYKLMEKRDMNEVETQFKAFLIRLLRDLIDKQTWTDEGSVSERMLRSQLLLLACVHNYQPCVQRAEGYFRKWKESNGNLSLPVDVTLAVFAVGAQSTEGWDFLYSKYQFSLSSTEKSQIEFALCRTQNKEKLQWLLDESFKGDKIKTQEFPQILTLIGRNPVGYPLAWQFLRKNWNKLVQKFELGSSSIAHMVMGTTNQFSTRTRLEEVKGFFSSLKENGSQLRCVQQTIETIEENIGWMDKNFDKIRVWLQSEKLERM
FGF22 binding-1: binders of human FGF22 protein, primary screen, FGF22 synaptogenesis inhibitor project, biophysical, thermal shift, single point. Fibroblast growth factor 22 (Homo sapiens), Q9HCT0. recombinant FGF22 thermal shift, SYPRO orange fluorescence; percent of sucrose octasulfate shift, DMSO zero. activity (Tm shift, normalised), % at 9.99 µM. 340,000 tested, 1.5% active. AID 651658, 2012;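 active = mean Tm shift, scaled 0 neutral to 100 positive control, at about 1.3% or above, every replicate too, limit read from the data; inconclusive = no clear call, values can overlap the other calls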
PGC1a acetyl inh: inhibitors of PGC1a acetylation signal, primary screen, cell-based, U2OS, AlphaScreen, inhibitor mode. inhibition, % at 15.6 µM. AlphaScreen anti-acetyl-lysine; with virally co-expressed GCN5 acetyltransferase. AID 651687, 2012. 350,000 tested, 0.17% active;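 active = every replicate shows inhibition of at least 40%; inconclusive = mean inhibition at least 40% but some replicate below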;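 also: 0% = neutral control wells and 100% = positive control wells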
HIV Env fusion: inhibitors of HIV-1 Env-driven cell-cell fusion, primary screen, HeLa-JRFL effector, CEM21 target cells, luciferase; inhibition, % at 12.3 µM; 360,000 tested, 1.1% active; AID 651610, 2012;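 active = mean replicate inhibition score of at least 50 and every replicate individually at or above 50; inconclusive = only one of the two criteria met; inactive = mean below 50 and not all replicates reaching 50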;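 also: 0% = plate neutral controls and 100% = maraviroc near 300 nM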
Cneo AK release: Cryptococcus neoformans cell lysis inducers, primary screen, AK release luminescence, single concentration. C. neoformans lysis, adenylate kinase release luminescence, 4 h; normalised: neutral wells 0, clomiphene wells 100. lysis activity, % at 15 µM. 360,000 tested, 0.2% active;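 active = mean lysis activity across replicates of at least 80%, whatever share of replicates individually reach that level; inactive = mean lysis activity below 80%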
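Schedule: static 4 h at 37 °C with compound, 1 h detection; system: C. neoformans cells; benchmarks: Clomiphene as positive control; buffer or medium: fresh YPD medium; measure: luminescence rise reflecting yeast cell lysis; measured by: luminescent adenylate kinase detection reagent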
FGF22 binding-2: binders of human FGF22 protein, dose response, FGF22 synaptogenesis inhibitor project, biophysical, thermal shift, cherry-pick retest; shares compounds with FGF22 binding-1; recombinant FGF22 thermal shift, SYPRO orange fluorescence; thermal shift activity, °C (ΔTm) at 38 µM; 1,000 tested, 2% active; AID 720646, 2013;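 active = fitted rise in melting shift crosses a set limit at or below the top valid dose tested; inconclusive = flat fit at mid-level activity, or a poor quality fit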
SYPRO no-protein: compound-only thermal shift signal without protein, dose response, artefact control for FGF22 binder project, biochemical, cherry-picked samples, RT-PCR instrument; shares compounds with FGF22 binding-1; compound-only SYPRO orange thermal shift counter-screen, no protein; AC50, µM (titrated, usually from 38 µM); 1,000 tested, 2% active;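 active = rising signal whose fitted curve reaches the 0.54 level within the top valid dose, showing a melting point, actives reach about 13 µM in these data; inactive = the rest, including activity in the opposite direction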; also: value is where the raw curve crosses a fixed level and not half-maximal
Numbers without * were called inactive; i = inactive; ? = inconclusive; . = no result given; [ ] = another dose, or the depositor's remark.

SMILES	rRNA inh HTS	ERAP1 inh	FGF22 binding-1	PGC1a acetyl inh	HIV Env fusion	Cneo AK release	FGF22 binding-2	SYPRO no-protein
O=C(NCC[C@@H]1CC[C@H](NC(=O)C2CCOCC2)[C@H](CO)O1)Nc1ccc(Cl)cc1	-7.5	1.5	1.4*	4.7	18.4[16.7 µM]	-2.1	0.011[42 µM]	i
Cc1ccc(S(=O)(=O)Nc2ccc3c(c2)CC(=O)N([C@@H](C)CO)C[C@H](C)[C@@H](CN(C)S(C)(=O)=O)O3)cc1	3.0	1.2	2.2*	-2.1	6.5[16.7 µM]	58.8	0.029	i
CCCNC(=O)C1CCC(CNS(=O)(=O)c2ccc3c(c2)N(C(C)=O)CCO3)CC1 (stereo unspecified)	-0.2	-1.7	40.9	9.4	0.5	0.7	.	.
O=C(C[C@@H]1C[C@H]2c3cc(NC(=O)C4CCOCC4)ccc3O[C@H]2[C@@H](CO)O1)NCc1ccccc1F	1.5	1.9	-0.1	2.1	20.8[16.7 µM]	-6.1	.	.
Cc1ccc(-c2c[n+](CC(=O)Nc3ccc(C)cc3C)c3n2CCC3)cc1	-33.1*	0.2	13.9*	1.8	-2.9	1.8	0.242	i
CCc1nc2c(OCc3cc(Cl)cc(Cl)c3)cccn2c1N(C)C(=O)c1ccccc1F	2.1	-0.8	-0.4	-13.9	0.1	2.7	.	.
O=C(O)CCC(=NNC(=O)c1cccc(S(=O)(=O)N2CCCCC2)c1)c1ccccc1	6.7	0.4	0.0	0.8	.	-1.0	.	.
O=C(c1cccnc1)N1C[C@@H]2[C@H](c3ccccc31)[C@H](CO)N2CC1CCCC1	-3.3	1.0	0.1	-16.8	.	-2.0	.	.
C[C@H]1CN([C@@H](C)CO)C(=O)Cc2cc(NS(=O)(=O)c3ccc(F)cc3)ccc2O[C@H]1CN(C)CC1CCCCC1	12.7	5.3	11.8*	-0.5	.	38.0	0.124	i
Cc1ccc(C(=O)c2sc3nc4c(cc3c2N)CCC4)cc1	.	.	.	.	-59.1	1.7	.	.
CC(C)n1c(=O)c2ccccc2n1Cc1cn(-c2ccc(Cl)cc2)nn1	-26.1	.	2.6*	-3.2	-7.8	3.5	0.387	i
O=C(NCc1nnnn1-c1ccc(F)cc1)c1ccc([N+](=O)[O-])o1	-13.8	3.0	-0.4	.	-33.2	.	.	.
CSc1nncc(/C(C)=N\Nc2ccccc2C)n1	.	.	.	-9.5	.	0.3	.	.
C/C=C/c1ccc([C@H]2[C@@H](CO)N(CC3CCOCC3)C23CN(C(=O)COC)C3)cc1	9.8	-1.1	1.7*	-3.2	.	.	0.184[42 µM]	i
CCOC(=O)C1=C(C)Nc2ccccc2S1	7.9	.	-0.3	3.3	-8.1	-4.3	.	.
C[C@@H]1CN([C@@H](C)CO)C(=O)c2cc(-c3ccc(C#N)cc3)cnc2O[C@@H]1CN(C)C(=O)Nc1ccccc1	0.4	1.6	-0.2	7.0	5.8[16.7 µM]	-1.3	.	.
COc1ccc(CN(C)C[C@H]2Oc3ccc(NS(=O)(=O)c4ccc(C)cc4)cc3CC(=O)N([C@H](C)CO)C[C@H]2C)cc1	-3.4	-3.4	-0.6	-8.2	.	14.6	.	.
O=C(NCC[C@@H]1CC[C@H](NC(=O)c2cnccn2)[C@H](CO)O1)Nc1ccc(F)cc1	-0.2	1.9	9.1*	5.9	8.9[16.7 µM]	-1.6	0.186[42 µM]	i
CC1(C)Cc2c(sc3c2c(=O)n(-c2ccc(Cl)cc2)c(=O)n3CC(N)=O)CO1	-5.4	-1.9	0.1	-0.1	-9.7	2.8	.	.
O=C(Nc1nccs1)c1ccc(S(=O)(=O)NCc2cccs2)cc1	-8.4	-0.6	1.4*	-8.1	.	0.0	-0.055	i
Cc1ccc(C(C(=O)NC2CCCC2)N(Cc2ccc(F)cc2)C(=O)c2csnn2)o1 (stereo unspecified)	.	.	.	.	41.9	.	.	.
CCc1cccc(NS(=O)(=O)c2ccc3c(c2)n(C)c(=O)n3C)c1	2.2	2.5	0.0	.	45.3	-1.6	.	.
COc1ccccc1-c1cn[nH]c1-c1ccc(OCc2ccccc2F)cc1O	-38.5	-2.6	0.3	4.9	-29.8	15.4	.	.
Cc1cccc(NC(=O)COc2coc(CN3CCc4ccccc4C3)cc2=O)c1	1.3	2.6	7.0*	-1.2	.	-0.8	-0.023	i
CC(=O)C1=C(O)C(=O)N(c2ccc(S(=O)(=O)Nc3nccs3)cc2)C1c1ccc(F)cc1 (stereo unspecified)	4.6	0.8	1.7*	-0.1	2.7	-0.7	-0.031	i
SMILES	rRNA inh HTS	ERAP1 inh	FGF22 binding-1	PGC1a acetyl inh	HIV Env fusion	Cneo AK release	FGF22 binding-2	SYPRO no-protein
O=C1Nc2cc(Cl)c(Cl)cc2N(O)N1c1ccc(Cl)cc1	-10.3	11.9	28.0*	0.5	.	0.5	0.099	i
O=C(Nc1cc(Cl)cc(Cl)c1)N[C@H]1CC[C@H](CCNS(=O)(=O)c2cccc(F)c2)O[C@@H]1CO	-59.2	-0.4	2.4*	1.6	-3.6[16.7 µM]	-6.0	0.126[42 µM]	i
O=C(NC1CCCCC1)c1cc(-c2cccc(Cl)c2)on1	7.4	-4.8	3.9*	9.8	-34.6	-1.3	0.069	i
CCn1c(C)c(C(C)=O)c(N2CCN(c3cccc(Cl)c3)CC2)nc1=S	.	.	.	-9.6	-28.1	0.5	.	.
Cc1cccc(-n2c(SCCC(=O)O)nnc2-c2cccs2)c1C	.	.	.	-8.0	.	4.6	.	.
Cc1noc(C)c1NC(=O)N[C@@H]1C=C[C@H](CC(=O)Nc2ccc(-c3ccccc3)cc2)O[C@@H]1CO	-8.4	-8.8	1.9*	1.5	.	.	0.018[42 µM]	i
CCOc1ccc(CCNC(=O)COC(=O)c2n[nH]c3ccccc23)cc1OCC	1.3	5.7	0.1	6.9	41.6	0.5	.	.
Cc1ccc2c(c1)C1CN(C)CCC1N2S(=O)(=O)c1ccc(C(C)C)cc1 (stereo unspecified)	.	1.6	14.3*	-0.4	-17.3	-0.1	-0.02	i
